Legend:
[1] = system: Canis familiaris; assay: Ex vivo TXA2 ([…]) antagonist activity was determined for U-46,619 induced aggregation (dose ratio) after 24 hr of oral dosing (10 mg/kg) in the dog; assay type: functional, Canis lupus familiaris
Method in brief: (§1)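 Dogs (n = 4) dosed orally, blood sampled at 2, 5, 8 and 24 h. Platelet-rich plasma aggregated with U46619 plus a predetermined threshold ADP concentration (about 0.4–1.2 × 10^-6 M), compared before vs after dosing to give a U46619 dose ratio. ">" marks the maximum achievable ratio at top U46619 (1 × 10^-4 M).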

[2] = system: Canis familiaris; assay: Ex vivo TXA2 ([…]) antagonist activity was determined for U-46,619 induced aggregation (dose ratio) after 2 hr of oral dosing (10 mg/kg) in the dog; assay type: functional, Canis lupus familiaris; method in brief: as §1
[3] = system: Canis familiaris; assay: Ex vivo TXA2 ([…]) antagonist activity was determined for U-46,619 induced aggregation (dose ratio) after 2 hr of oral dosing (1 mg/kg) in the dog; assay type: functional, Canis lupus familiaris; method in brief: as §1
[4] = system: Canis familiaris; assay: Ex vivo TXA2 ([…]) antagonist activity was determined for U-46,619 induced aggregation (dose ratio) after 2 hr of oral dosing (3 mg/kg) in the dog; assay type: functional, Canis lupus familiaris; method in brief: as §1
[5] = system: Canis familiaris; assay: Ex vivo TXA2 ([…]) antagonist activity was determined for U-46,619 induced aggregation (dose ratio) after 8 hr of oral dosing (10 mg/kg) in the dog; assay type: functional, Canis lupus familiaris; method in brief: as §1
[6] = system: Canis familiaris; assay: Ex vivo TXA2 ([…]) antagonist activity was determined for U-46,619 induced aggregation (dose ratio) after 8 hr of oral dosing (1 mg/kg) in the dog; assay type: functional, Canis lupus familiaris; method in brief: as §1
[7] = system: Canis familiaris; assay: Ex vivo TXA2 ([…]) antagonist activity was determined for U-46,619 induced aggregation (dose ratio) after 8 hr of oral dosing (3 mg/kg) in the dog; assay type: functional, Canis lupus familiaris; method in brief: as §1
[8] = system: Rattus norvegicus; assay: Ex vivo […] (TXA2 synthase) inhibitory activity after 3 hr of oral dosing (10 mg/kg) in the rat; assay type: functional
Method in brief: (§2)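 Rats (n = 6) gavaged, anesthetized, aortic blood taken at 1, 3 or 5 h after dosing. A blood aliquot was challenged with collagen and TXB2 measured by radioimmunoassay; expressed as % inhibition of TXA2 synthase (±SEM).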

[9] = system: Rattus norvegicus; assay: Ex vivo […] (TXA2 synthase) inhibitory activity after 5 hr of oral dosing (5 mg/kg) in the rat; assay type: functional; method in brief: as §2
[10] = system: Rattus norvegicus; assay: Ex vivo […] (TXA2 synthase) inhibitory activity after 1 hr of oral dosing (3 mg/kg) in the rat; assay type: functional; method in brief: as §2
[11] = system: Rattus norvegicus; assay: Ex vivo TXA2 ([…]) antagonist activity was determined for U-46,619 induced aggregation (dose ratio) after 1 hr of oral dosing (10 mg/kg) in the rat; assay type: functional
Method in brief: (§3)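 Conscious rats (n = 6) dosed by oral gavage, then anesthetized and bled from the abdominal aorta at 1, 3 or 5 h. Platelet-rich plasma aggregated with U46619 before and after dosing to give a U46619 dose ratio. ">" values mark the maximum dose ratio achievable at the top U46619 concentration (1 × 10^-4 M).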

[12] = system: Rattus norvegicus; assay: Ex vivo TXA2 ([…]) antagonist activity was determined for U-46,619 induced aggregation (dose ratio) after 3 hr of oral dosing (10 mg/kg) in the rat; assay type: functional; method in brief: as §3
[13] = system: Rattus norvegicus; assay: Ex vivo TXA2 ([…]) antagonist activity was determined for U-46,619 induced aggregation (dose ratio) after 5 hr of oral dosing (10 mg/kg) in the rat; assay type: functional; method in brief: as §3
[14] = biological target: T1, Thromboxane-A synthase (Homo sapiens, UniProt P24557); assay: In vitro Inhibition of thromboxane synthase from human blood platelet microsomes
T1 sequence (P24557 whole entry): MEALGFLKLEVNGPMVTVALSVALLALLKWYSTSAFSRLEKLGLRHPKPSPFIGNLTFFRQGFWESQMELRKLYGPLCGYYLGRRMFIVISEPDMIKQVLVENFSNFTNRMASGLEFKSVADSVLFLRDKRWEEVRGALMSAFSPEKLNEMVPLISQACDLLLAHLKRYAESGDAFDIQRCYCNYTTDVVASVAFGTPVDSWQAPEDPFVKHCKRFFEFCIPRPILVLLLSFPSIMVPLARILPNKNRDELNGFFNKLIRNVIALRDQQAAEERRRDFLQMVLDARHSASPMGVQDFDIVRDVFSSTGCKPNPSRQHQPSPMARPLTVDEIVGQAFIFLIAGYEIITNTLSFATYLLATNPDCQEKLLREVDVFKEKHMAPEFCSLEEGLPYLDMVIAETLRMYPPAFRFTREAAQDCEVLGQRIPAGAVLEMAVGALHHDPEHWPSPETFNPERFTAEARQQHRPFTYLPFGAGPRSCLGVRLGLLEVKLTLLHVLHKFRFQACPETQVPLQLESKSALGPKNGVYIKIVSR
Method in brief: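 Human blood platelet microsomes incubated with [1-14C]arachidonic acid with or without inhibitor. Conversion to labeled thromboxane B2 quantified radiochromatographically. n = 2.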

IC50 [14]: 19 nM
Structure (SMILES): Cc1ccc(OC(C)(C)C2OCC(C/C=C\CCC(=O)O)C(c3cccnc3)O2)c([N+](=O)[O-])c1 (stereo in doubt; 7x)
Antagonist activity [1]: >522
Antagonist activity [2]: >522
Antagonist activity [3]: >506
Antagonist activity [4]: >321
Antagonist activity [5]: >522
Antagonist activity [6]: >506
Antagonist activity [7]: >321
Inhibition [8]: 93.9%
Inhibition [9]: 79.3%
Inhibition [10]: 90.8%
Antagonist activity [11]: >113
Antagonist activity [12]: >71
Antagonist activity [13]: >92
